Yeast lifespan up: compounds extending yeast replicative lifespan, primary screen, S. cerevisiae, OD615; actives 0.68% (n = 130,000); inhibition of the nicotinamide effect, % at 10 µM; AID 775, 2007; S. cerevisiae growth with nicotinamide; deaD strain in restrictive glucose medium;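 active means inhibition above a set limit, placed 3 SD over the median of all compounds, cut at about 26% in these data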;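 further: 0% = nicotinamide-treated wells and 100% = cells grown without nicotinamide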
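Assay system: engineered S. cerevisiae DeaD replicative-lifespan strain, galactose-grown log-phase cells; medium: restrictive CSMM-D dextrose medium; also added: nicotinamide, 1.5 mM, co-present with compound; schedule: 48 h compound exposure at 30 °C, humidified; detection: absorbance at 615 nm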
HMGR II inh: inhibitors of E. faecalis class II HMGR, primary screen, biochemical, Enterococcus faecalis | HMG-CoA reductase (Enterococcus faecalis, mvaE) | purified E. faecalis HMGR, NADPH absorbance 340 nm kinetic | inhibition, % at 10 µM | actives 0.41% (n = 190,000);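 active means inhibition above a set limit, the median over all tested compounds plus 3 SD, cut at about 9.5% in these data; inconclusive means no clear call, values can overlap the other calls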;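 further: enzyme runs in reverse so mevalonate oxidation gives rising NADPH absorbance; 0% = complete reaction with DMSO and 100% = background rate lacking mevalonate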
Yeast growth inh: growth inhibitors of yeast BB579 in restrictive medium, primary screen, yeast lifespan-shortening project, S. cerevisiae; OD615, 48 h; inhibition, % at 10 µM; actives 0.51% (n = 140,000);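 active means inhibition above a set limit, 3 SD over the mean compound inhibition, cut at about 44% in these data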
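Material: Saccharomyces cerevisiae DeaD strain BB579, replicative lifespan model yeast; buffer or medium: CSMM-D restrictive synthetic medium containing dextrose (glucose); compound: 10 µM single dose, DMSO 0.25%; timing: 48 h compound exposure at 30 °C after 4 h preincubation; signal: turbidity as optical density at 615 nm; benchmarks: positive control amphotericin B 10 µg/mL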
bCat nuc transl: modulators of beta-catenin nuclear translocation, primary screen, imaging, HeLa cells, immunofluorescence, high-content; AID 1665, 2009; nuclear translocation activity, % at 5 µM; actives 0.3% (n = 190,000);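 active means nuclear translocation activity above 50% at 5 µM, with a well cell count of 50 or more; inconclusive means wells under 50 cells across six images, flagged as toxic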;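 further: per-cell ratio of nuclear to cytoplasmic median beta-catenin stain intensity; plate controls were DMSO negative control for no effect and GSK-3 inhibitor IX positive control for full effect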
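assay system = human HeLa cells, endogenous beta-catenin | times = compound treatment 24 h, 37°C, 5% CO2 | detection = Anti-beta-catenin immunofluorescence on PFA-fixed, Triton-permeabilized cells, DAPI nuclei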
MT stabilize HCS: microtubule stabilizers in HeLa cells, primary screen, imaging, high-content imaging; HeLa tubulin immunostaining HCS, 24 h; share of cells brighter than vehicle mean+2SD; actives 0.83% (n = 200,000); % tubulin-high responders, % at 10 µM;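 active means plate Z-score above 3 for both tubulin-high and condensed-nucleus cell shares, with cell loss under 80%, at 10 µM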;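 further: anti alpha tubulin signal scored within the nucleus-defined area of each cell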
RAM network inh: inhibitors of the yeast RAM network, primary screen, dse1pr::URA3 reporter, 5-FOA selection. S. cerevisiae dse1pr::URA3 reporter, 5-FOA growth OD615, 2 d; analog-sensitive cbk1-as2 kinase mutant strain. inhibition, % at 50 µM. actives 1.8% (n = 190,000). AID 868, 2007;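 active means inhibition above a set limit, 3 SD over mean compound inhibition, cut at about 8.4% in these data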;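 further: 0% = DMSO-only wells with no growth and 100% = 10 µM 1-NA-PP1 full growth; inhibition rescues growth on 5-FOA so higher OD means more RAM inhibition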
Starred values were filed as active, the others as inactive; ? = inconclusive; · = no result shown. In the library only some 3.5% were active in any assay of this set; here they are far more common.

SMILES	Yeast lifespan up	HMGR II inh	Yeast growth inh	bCat nuc transl	MT stabilize HCS	RAM network inh
c1ccc(Cn2ccnc2)cc1	8.9	-12.3	-16.1	·	3.1	-0.1
Cc1ccc(N2C(=O)NC(=O)/C(=C\c3ccoc3)C2=O)cc1	·	-1.4	·	-1.0	2.4	-1.8
N#CC12CNCC1CN=N2 (centres undefined)	·	·	·	-3.4	·	·
O=C(Nc1ccccc1)c1cccn(Cc2ccccc2)c1=O	·	-2.6	·	0.0	0.0	9.2*
CCC(C)N1C(=O)/C(=C\c2cc3c4c(c2)CCCN4CCC3)C(=O)NC1=S (centres undefined)	30.3*	-1.9	-36.1	16.1	5.1	3.1
CC(C)CN1CCN(Cc2ccc(F)cc2Cl)CC1CCO (centres undefined)	·	·	·	0.7	·	·
Fc1cccc(C2NCCc3[nH]cnc32)c1 (centres undefined)	4.0	3.3	-29.6	0.1	4.6	1.4
O=C(c1ccc2c(c1)ncn2C1CCCCC1)N1CCC2(CC1)OCCO2	-7.4	-4.8	39.6	3.3	26.7*	0.6
NC(=O)c1cn(C2OC(CO)C(O)C2O)c2ncnc(N)c12 (centres undefined)	-1.5	-6.1	-30.0	?	20.1*	0.5
CCOC(=O)C(=CNc1ccc(C(O)(C(=O)OCC)C(F)(F)F)cc1C)C(=O)OCC (centres undefined)	1.0	5.9	-30.4	-6.6	2.2	8.7*
CC(C)OCCCNC(=O)c1c(N)n(Cc2cccs2)c2nc3ccccc3nc12	-4.7	-6.2	-1.5	-0.8	3.7	9.3*
CC(=O)c1cc(C#N)c(N2CCN(C)CC2)nc1C	·	1.1	·	-4.0	4.9	-0.2
O=C1NC(=S)N(C2CC2)C(=O)/C1=C/c1ccc2c(c1)CCN2CCCCl	27.4*	2.3	-14.7	-0.4	7.2	2.5
CNC(C(=O)c1ccccc1)C(OC)c1ccc(C)cc1 (centres undefined)	5.6	4.5	-41.1	0.4	2.6	0.7
Cc1ccc(N2C(=O)NC(=O)/C(=C\C=C\c3ccco3)C2=O)cc1C	29.0*	0.6	-27.7	-2.6	2.9	3.6
O=c1c2ccccc2nc(CNc2ccccc2)n1-c1ccccc1	·	·	·	-1.1	·	·
Cc1ccc(N2C(=O)NC(=O)/C(=C/c3ccc(-c4ccc(C(=O)O)c(Cl)c4)o3)C2=O)cc1	·	1.1	·	-0.7	3.0	10.8*
CCn1nc(-c2ccccc2)nc2c(=O)n(C)c(=O)nc1-2	-14.4	-4.8	100.0*	0.1	2.7	-0.9
COc1ccc(C2NCc3ccc4c(c3-n3cccc32)OCO4)cc1O (centres undefined)	-7.1	-3.7	-12.6	·	28.6*	-0.2
O=c1[nH]c(=S)[nH]c(O)c1C(c1ccccn1)c1c(O)[nH]c(=S)[nH]c1=O	·	-0.8	·	-2.0	2.2	0.7
Clc1ccc(CSC(Cn2ccnc2)c2ccc(Cl)cc2Cl)cc1 (centres undefined)	-8.6	11.3*	97.9*	·	3.6	-1.9
CC1CCCCN1Cc1ccc(Cl)nc1 (centres undefined)	·	-4.8	·	0.9	2.0	1.5
COc1cccc(C(=O)N2CCC3(CC2)OCCO3)c1	·	·	·	-0.2	·	·
COc1ccc(OC)c(-n2c(O)c(C=Nc3c(C)n(C)n(-c4ccccc4)c3=O)c(=O)[nH]c2=S)c1	·	·	·	-3.0	·	·
Clc1ccc2c(c1)C(c1ccccc1Cl)=NCc1nnc(Br)n1-2	·	-0.1	-13.2	-1.6	3.8	2.6
SMILES	Yeast lifespan up	HMGR II inh	Yeast growth inh	bCat nuc transl	MT stabilize HCS	RAM network inh
COC(=O)[C@@H]1C[C@@]1(C)[C@@H](NP(=O)(c1ccccc1)c1ccccc1)c1ccccc1	0.4	-0.5	-37.9	-3.7	3.5	0.7
CCCNc1nc(OC)nc(N2CC3CC(C2)c2cccc(=O)n2C3)n1 (centres undefined)	·	9.9*	·	2.3	1.4	0.4
c1cc2n(c1)-c1c(ccc3c1OCO3)CNC2c1ccc2c(c1)OCO2 (centres undefined)	-13.9	3.2	-80.4	10.8	15.5	-0.7
O=C1NC(=O)C(CCc2ccncc2)(Cc2cccc(Cl)c2Cl)C(=O)N1c1ccc(Br)cc1 (centres undefined)	-1.3	-0.5	-32.0	95.2*	18.9*	1.8
CC(C)CC(NC(=O)C1CCCCC1)C(=O)N1CCC2(CC1)OCCO2 (centres undefined)	-7.9	-7.5	-0.9	1.1	3.7	-1.3
CC(C)(C)N1C(=O)NC(=O)/C(=C\c2ccc3c(c2)CCN3CCCCl)C1=O	·	·	·	-0.8	·	·
COc1ccc(-c2nc3ccccc3c(=O)n2-c2ccc(OC)cc2)cc1	·	1.5	·	0.0	1.6	1.6
COc1ccc(C(=O)Oc2cccc3cccnc23)cc1S(=O)(=O)N1CCOCC1	·	-5.1	·	-0.5	2.0	-0.2
CCNC(=O)[C@H]1O[C@@H](n2cnc3c(N)ncnc32)[C@H](O)[C@@H]1O	·	5.3	·	-2.1	·	·
CCc1ccc(N2C(=O)NC(=O)C(CCc3ccncc3)(CCc3ccncc3)C2=O)cc1	8.7	-1.6	-11.2	-5.3	4.0	1.1
O=C1CC(c2ccccc2)CC(O)=C1C=NCCN1CCN(C(=O)Cc2ccccc2)CC1 (centres undefined)	81.7*	1.6	-60.4	·	2.2	0.0
CC(C)C[C@H](NC(=O)[C@@H]1CCCN1C(=O)[C@@H](N)Cc1ccc(O)cc1)C(=O)NCC(N)=O	1.5	18.2*	-31.1	-1.4	3.5	-0.7
CN1/C(=C\C=Nc2ccccc2)C(C)(C)c2ccccc21	0.6	-0.7	-18.3	8.4	3.2	1.5
Cc1ccccc1C1=NCC(=S)Nc2ccc(Cl)cc21	·	10.4*	-30.1	0.7	2.7	2.0
CN1/C(=C\C=C\C2=[N+](C)c3ccc4ccccc4c3C2(C)C)C(C)(C)c2ccccc21	-22.6	4.6	86.9*	-17.4	4.8	-0.9
CC1(C)C[C@H]2C=C(C=O)[C@]3(C=O)C[C@]3(C)[C@H]2C1	-12.2	-9.2	99.8*	5.4	3.7	-2.4
Cc1ccc(NC2=NCCCS2)c(C)c1C	6.8	-2.8	-3.3	0.4	1.6	0.4
O=C(CCC(=O)N1CCC2(CC1)OCCO2)Nc1nnc(C2CCCCC2)s1	·	·	·	0.2	·	·
Clc1ccc(COC(Cn2ccnc2)c2ccc(Cl)cc2Cl)cc1 (centres undefined)	-8.8	6.5	97.2*	-3.0	3.2	-1.4
Cc1cc(=O)n(-c2ccccc2)n1-c1ccccc1	3.3	-5.2	11.5	0.3	3.7	1.7
C/C(=N\Nc1ccccc1)c1c(O)n(C)c(=O)n(C)c1=O	-4.7	-0.1	-10.7	14.6	3.3	-0.8

Assay outcomes: PubChem BioAssay, several laboratories
